From publication PMC4604364 (Antimicrobial Agents and Chemotherapy, 2015)
Values after ≈ are worked out from the molar mass of the structure shown.

What was measured:
[1] = system: E. faecalis JH2-2(pMV158) (tetracycline efflux, Tet L); experiment: Microdilution MIC, E. faecalis Tet L; format: cell-based; conditions: Enterococcus faecalis, read-out: MIC, E. faecalis Tet L
[2] = system: E. faecium 494 (Tet M plus Tet L); experiment: Microdilution MIC, E. faecium Tet M + L; format: cell-based; conditions: Enterococcus faecium, read-out: MIC, E. faecium Tet M + L
S. aureus MRSA 5 (Tet M) [3] = experiment: S. aureus MRSA 5 thigh wound infection model in mice; format: in vivo; conditions: 24 h after single subcutaneous injection of 20 mg/kg
[4] = system: S. aureus RN450 (wild type, tetracycline susceptible); experiment: Microdilution MIC, S. aureus wild type; format: cell-based; conditions: Staphylococcus aureus, read-out: MIC, S. aureus wild type
S. aureus MRSA 5 (Tet M) [5] = experiment: Serum MIC, S. aureus MRSA 5; format: cell-based; conditions: Staphylococcus aureus, read-out: S. aureus MRSA 5 (Tet M) serum MIC, None
[6] = Pharmacokinetics in nonhuman primates; format: in vivo, Cynomolgus monkeys; conditions: for AUC / Cmax / Tmax / half-life / bioavailability: cynomolgus monkey, plasma
Summary of the method: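 Cynomolgus monkeys were dosed intravenously (infusion ending at 0.25 h) or orally. Plasma was sampled predose and at 0.25, 0.5, 1, 3, 5, 7, 16 and 24 h. Protein was precipitated with acetonitrile containing 0.1% formic acid, then centrifuged. The supernatant was dried, reconstituted in methanol-water (1:1) and quantified by LC-MS/MS. PK parameters came from noncompartmental analysis.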

[7] = system: S. pneumoniae 157E (wild type, tetracycline susceptible); experiment: Microdilution MIC, S. pneumoniae wild type; format: cell-based; conditions: Streptococcus pneumoniae, read-out: MIC, S. pneumoniae wild type
[8] = system: S. aureus RN4250 (tetracycline efflux, Tet K); experiment: Microdilution MIC, S. aureus Tet K; format: cell-based; conditions: Staphylococcus aureus, read-out: MIC, S. aureus Tet K
[9] = system: E. faecalis JH2-2 (wild type, tetracycline susceptible); experiment: Microdilution MIC, E. faecalis wild type; format: cell-based; conditions: Enterococcus faecalis, read-out: MIC, E. faecalis wild type
[10] = system: S. pneumoniae ATCC 700905 (ribosome protection, Tet M); experiment: Microdilution MIC, S. pneumoniae Tet M; format: cell-based; conditions: Streptococcus pneumoniae, ATCC700905, read-out: MIC, S. pneumoniae Tet M
[11] = system: E. faecalis JH2-2(pAM211) (ribosome protection, Tet M); experiment: Microdilution MIC, E. faecalis Tet M; format: cell-based; conditions: Enterococcus faecalis, read-out: MIC, E. faecalis Tet M
[12] = system: S. aureus MRSA 5 (MRSA, ribosome protection, Tet M); experiment: Microdilution MIC, S. aureus Tet M; format: cell-based; conditions: Staphylococcus aureus, read-out: MIC, S. aureus Tet M
[13] = system: Gram-positive screening panel organisms (S. aureus, Enterococcus spp., S. pneumoniae); experiment: MIC ranges over the Gram-positive screening panel; format: cell-based; conditions: read-out: MIC range against resistant organisms

For `CN(C)c1ccc(O)c2c1C[C@H]1C[C@H]3[C@H](N(C)C)C(O)=C(C(N)=O)C(=O)[C@@]3(O)C(O)=C1C2=O` [Minocycline, minocycline], the MIC [1] was 0.5 µg/mL (≈ 1.09 µM), the MIC [2] was 16 µg/mL and the “reduction of colony count relative to untreated control animals” value (S. aureus MRSA 5 (Tet M) [3]) was 0.98 log10. It also gave an MIC [4] of 0.25 µg/mL (≈ 0.546 µM), an MIC (S. aureus MRSA 5 (Tet M) [5]) of 2 µg/mL (≈ 4.37 µM) and an AUC ([6]; iv, 5 mg/kg) of 27600 ng·h/mL. The Cmax ([6]; iv, 5 mg/kg) was 14800 ng/mL, the Tmax ([6]; iv, 5 mg/kg) was 0.1 h and the half-life ([6]; iv, 5 mg/kg) was 10.4 h. The AUC ([6]; po, 5 mg/kg) was 22100 ng·h/mL, the Cmax ([6]; po, 5 mg/kg) was 2200 ng/mL and the Tmax ([6]; po, 5 mg/kg) was 3 h. For the same compound, the bioavailability ([6]; po, 5 mg/kg) was 80%, the half-life ([6]; po, 5 mg/kg) was 7 h and the MIC [7] was < 0.06 µg/mL. It also gave an MIC [8] of 0.5 µg/mL (≈ 1.09 µM), an MIC [9] of 0.5 µg/mL (≈ 1.09 µM) and an MIC [10] of 8 µg/mL (≈ 17.5 µM). The MIC [11] was 16 µg/mL (≈ 35 µM) and the MIC [12] was 2 µg/mL (≈ 4.37 µM).

With `CN(C)[C@@H]1C(O)=C(C(N)=O)C(=O)[C@@]2(O)C(O)=C3C(=O)c4c(O)cccc4[C@@](C)(O)[C@H]3C[C@@H]12` [Tetracycline, tetracycline] the MIC [1] was 64 µg/mL (≈ 144 µM), the MIC [2] was > 64 µg/mL and the MIC [4] was < 0.06 µg/mL. The MIC [7] was < 0.06 µg/mL, the MIC [8] was > 64 µg/mL and the MIC [9] was 0.25 µg/mL (≈ 0.563 µM). The MIC [10] was 32 µg/mL (≈ 72 µM), the MIC [11] was > 64 µg/mL and the MIC [12] was 32 µg/mL (≈ 72 µM).

With `CN(C)c1cc(NC(=O)CNC(C)(C)C)c(O)c2c1C[C@H]1C[C@H]3[C@H](N(C)C)C(O)=C(C(N)=O)C(=O)[C@@]3(O)C(O)=C1C2=O` [Tigecycline, tigecycline] the MIC [1] was 0.5 µg/mL (≈ 0.854 µM), the MIC [2] was 0.5 µg/mL and the MIC [4] was 0.25 µg/mL (≈ 0.427 µM). For the same compound, the MIC (S. aureus MRSA 5 (Tet M) [5]) was 0.25 µg/mL (≈ 0.427 µM), the AUC ([6]; iv, 5 mg/kg) was 16300 ng·h/mL and the Cmax ([6]; iv, 5 mg/kg) was 23200 ng/mL. It also gave a Tmax ([6]; iv, 5 mg/kg) of 0.2 h, a half-life ([6]; iv, 5 mg/kg) of 10.9 h and an AUC ([6]; po, 5 mg/kg) of 500 ng·h/mL. The Cmax ([6]; po, 5 mg/kg) was 40 ng/mL, the Tmax ([6]; po, 5 mg/kg) was 4 h and the bioavailability ([6]; po, 5 mg/kg) was 3.1%. For the same compound, the half-life ([6]; po, 5 mg/kg) was 3.4 h, the MIC [7] was < 0.06 µg/mL and the MIC [8] was 0.5 µg/mL (≈ 0.854 µM). The MIC [9] was 0.5 µg/mL (≈ 0.854 µM), the MIC [10] was < 0.06 µg/mL and the MIC [11] was 0.5 µg/mL (≈ 0.854 µM). The MIC [12] was 0.25 µg/mL (≈ 0.427 µM).

In the case of `CN(C)c1cc(CNCC(C)(C)C)c(O)c2c1C[C@H]1C[C@H]3[C@H](N(C)C)C(O)=C(C(N)=O)C(=O)[C@@]3(O)C(O)=C1C2=O` [Compound 27, 9-neopentylaminomethylminocycline], the MIC [1] is reported as 0.5 µg/mL (≈ 0.898 µM), the MIC [2] is reported as 0.5 µg/mL and the “reduction of colony count relative to untreated control animals” value (S. aureus MRSA 5 (Tet M) [3]) is reported as 2.49 to 3.11 log10. For the same compound, the MIC [4] was 0.25 µg/mL (≈ 0.449 µM), the MIC (S. aureus MRSA 5 (Tet M) [5]) was 0.25 µg/mL (≈ 0.449 µM) and the MIC [13] was 0.06 to 0.5 µg/mL (≈ 0.108 to 0.898 µM). The “tolerability after intravenous infusion” value ([6]; Cynomolgus monkeys) was “well tolerated”, the AUC ([6]; iv, 2.6 mg/kg) was 9000 ng·h/mL and the Cmax ([6]; iv, 2.6 mg/kg) was 1880 ng/mL. It also gave a Tmax ([6]; iv, 2.6 mg/kg) of 0.2 h, a half-life ([6]; iv, 2.6 mg/kg) of 14.4 h and an AUC ([6]; po, 5 mg/kg) of 5300 ng·h/mL. For the same compound, the Cmax ([6]; po, 5 mg/kg) was 410 ng/mL, the Tmax ([6]; po, 5 mg/kg) was 2.3 h and the bioavailability ([6]; po, 5 mg/kg) was 31%. For the same compound, the half-life ([6]; po, 5 mg/kg) was 11.1 h, the “oral plasma exposure relative to tigecycline” value ([6]; oral administration, monkeys) was 10 fold and the MIC [7] was < 0.06 µg/mL. The MIC [8] was 0.25 µg/mL (≈ 0.449 µM), the MIC [9] was 0.25 µg/mL (≈ 0.449 µM) and the MIC [10] was < 0.06 µg/mL. It also gave an MIC [11] of 0.5 µg/mL (≈ 0.898 µM) and an MIC [12] of 0.25 µg/mL (≈ 0.449 µM).

In the case of `CN[C@H](CC(C)C)C(=O)N[C@H]1C(=O)N[C@@H](CC(N)=O)C(=O)N[C@H]2C(=O)N[C@H]3C(=O)N[C@H](C(=O)N[C@H](C(=O)O)c4cc(O)cc(O)c4-c4cc3ccc4O)[C@H](O)c3ccc(c(Cl)c3)Oc3cc2cc(c3O[C@@H]2O[C@H](CO)[C@@H](O)[C@H](O)[C@H]2O[C@H]2C[C@](C)(N)[C@H](O)[C@H](C)O2)Oc2ccc(cc2Cl)[C@H]1O` [Vancomycin], the MIC [1] is reported as 1 µg/mL (≈ 0.69 µM), the MIC [2] is reported as > 64 µg/mL and the MIC [4] is reported as 0.5 µg/mL (≈ 0.345 µM). The MIC (S. aureus MRSA 5 (Tet M) [5]) was 0.5 µg/mL (≈ 0.345 µM), the MIC [7] was 0.25 µg/mL (≈ 0.173 µM) and the MIC [8] was 0.25 µg/mL (≈ 0.173 µM). The MIC [9] was 1 µg/mL (≈ 0.69 µM), the MIC [10] was 0.25 µg/mL (≈ 0.173 µM) and the MIC [11] was 1 µg/mL (≈ 0.69 µM). It also gave an MIC [12] of 0.5 µg/mL (≈ 0.345 µM).
